Test results: ChEMBL document CHEMBL1154716, “Synthesis of some new S-triazine based chalcones and their derivatives as potent antimicrobial agents” (2010)
≈ marks a conversion by molar mass, not a printed value. Calls of active or inactive are those of the source. The calls are words filed in the database; no cut-off is given here.

What was measured:
[1] = test system: Listeria monocytogenes; test: Antimicrobial activity against Listeria monocytogenes after 24 hrs by microdilution technique; type: functional
Outline: (§1)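 Broth microdilution in LB medium. Inoculum is 1.0 × 10^4 cfu per well, from a saline-adjusted suspension of 1.0 × 10^5 cfu/ml. Compounds are dissolved in DMSO. Incubated 24 h at 28 C. MIC is the lowest concentration with no visible growth under a binocular microscope. MBC is read by subculture into fresh broth for 72 h, with no growth taken as 99.5% kill. OD is read at 655 nm.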

[2] = test system: Escherichia coli; test: Antimicrobial activity against Escherichia coli at 1 umol/disk after 24 hrs by disk diffusion assay; type: functional
Outline: (§2)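 Disc diffusion on 4 mm filter discs. Bacteria are grown overnight in LB at 28 C, then adjusted in saline to 1.0 × 10^5 cfu/ml. The suspension is mixed into top agar over peptone agar plates. Plates are incubated 24 h at 28 C, and growth-inhibition zone diameter is measured. Streptomycin and ampicillin controls are applied from a 1 mg/ml stock. Tests are done in duplicate.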

[3] = test system: Pseudomonas aeruginosa; test: Antimicrobial activity against Pseudomonas aeruginosa at 1 umol/disk after 24 hrs by disk diffusion assay; type: functional; outline: as §2
[4] = test system: Salmonella typhimurium; test: Antimicrobial activity against Salmonella Typhimurium at 1 umol/spot after 18 hrs by TLC-bioautographic method; type: functional
Outline: (§3)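 TLC bioautography. Samples are spotted on silica gel TLC plates, then sprayed with bacteria (1.0 × 10^5 cfu/ml) in tryptic soy broth. Plates are incubated 18 h at 37 C and sprayed with 3% aqueous p-iodonitrotetrazolium violet. After a further 3 h, growth is stopped with 70% EtOH. White zones on a pink background are scored as inhibition-zone diameter with standard errors.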

[5] = test system: Micrococcus flavus; test: Antimicrobial activity against Micrococcus flavus at 1 umol/spot after 18 hrs by TLC-bioautographic method; type: functional; outline: as §3
[6] = test system: Bacillus cereus; test: Antimicrobial activity against Bacillus cereus at 1 umol/spot after 18 hrs by TLC-bioautographic method; type: functional; outline: as §3
[7] = test system: Salmonella typhimurium; test: Antimicrobial activity against Salmonella Typhimurium at 10 ug/disk after 24 hrs by disk diffusion assay; type: functional, organism-based; settings: Salmonella enterica subsp. enterica serovar Typhimurium; outline: as §2
[8] = test system: Bacillus cereus; test: Antimicrobial activity against Bacillus cereus after 24 hrs by microdilution technique; type: functional; outline: as §1
[9] = test system: Listeria monocytogenes; test: Antimicrobial activity against Listeria monocytogenes at 1 umol/disk after 24 hrs by disk diffusion assay; type: functional; outline: as §2
[10] = test system: Staphylococcus aureus; test: Antimicrobial activity against Staphylococcus aureus at 10 ug/disk after 24 hrs by disk diffusion assay; type: functional; outline: as §2
[11] = test system: Staphylococcus aureus; test: Antimicrobial activity against Staphylococcus aureus at 1 umol/disk after 24 hrs by disk diffusion assay; type: functional; outline: as §2
[12] = test system: Pseudomonas aeruginosa; test: Antimicrobial activity against Pseudomonas aeruginosa after 24 hrs by microdilution technique; type: functional; outline: as §1
[13] = test system: Staphylococcus aureus; test: Antimicrobial activity against Staphylococcus aureus at 1 umol/spot after 18 hrs by TLC-bioautographic method; type: functional; outline: as §3
[14] = test system: Micrococcus flavus; test: Antimicrobial activity against Micrococcus flavus after 24 hrs by microdilution technique; type: functional; outline: as §1
[15] = test system: Enterobacter cloacae; test: Antimicrobial activity against Enterobacter cloacae at 10 ug/disk after 24 hrs by disk diffusion assay; type: functional; outline: as §2
[16] = test system: Salmonella typhimurium; test: Antimicrobial activity against Salmonella Typhimurium at 1 umol/disk after 24 hrs by disk diffusion assay; type: functional, organism-based; settings: Salmonella enterica subsp. enterica serovar Typhimurium; outline: as §2
[17] = test system: Enterobacter cloacae; test: Antimicrobial activity against Enterobacter cloacae after 24 hrs by microdilution technique; type: functional; outline: as §1
[18] = test system: Salmonella typhimurium; test: Antimicrobial activity against Salmonella Typhimurium after 24 hrs by microdilution technique; type: functional, Salmonella enterica subsp. enterica serovar Typhimurium; settings: Salmonella enterica; outline: as §1
[19] = test system: Micrococcus flavus; test: Antimicrobial activity against Micrococcus flavus at 10 ug/disk after 24 hrs by disk diffusion assay; type: functional; outline: as §2
[20] = test system: Enterobacter cloacae; test: Antimicrobial activity against Enterobacter cloacae at 1 umol/spot after 18 hrs by TLC-bioautographic method; type: functional; outline: as §3
[21] = test system: Enterobacter cloacae; test: Antimicrobial activity against Enterobacter cloacae at 1 umol/disk after 24 hrs by disk diffusion assay; type: functional; outline: as §2
[22] = test system: Escherichia coli; test: Antimicrobial activity against Escherichia coli at 1 umol/spot after 18 hrs by TLC-bioautographic method; type: functional; outline: as §3
[23] = test system: Bacillus cereus; test: Antimicrobial activity against Bacillus cereus at 1 umol/disk after 24 hrs by disk diffusion assay; type: functional; outline: as §2
[24] = test system: Listeria monocytogenes; test: Antimicrobial activity against Listeria monocytogenes at 1 umol/spot after 18 hrs by TLC-bioautographic method; type: functional; outline: as §3
[25] = test system: Staphylococcus aureus; test: Antimicrobial activity against Staphylococcus aureus after 24 hrs by microdilution technique; type: functional; outline: as §1
[26] = test system: Pseudomonas aeruginosa; test: Antimicrobial activity against Pseudomonas aeruginosa at 10 ug/disk after 24 hrs by disk diffusion assay; type: functional; outline: as §2
[27] = test system: Bacillus cereus; test: Antimicrobial activity against Bacillus cereus at 10 ug/disk after 24 hrs by disk diffusion assay; type: functional; outline: as §2
[28] = test system: Escherichia coli; test: Antimicrobial activity against Escherichia coli at 10 ug/disk after 24 hrs by disk diffusion assay; type: functional; outline: as §2
[29] = test system: Pseudomonas aeruginosa; test: Antimicrobial activity against Pseudomonas aeruginosa at 1 umol/spot after 18 hrs by TLC-bioautographic method; type: functional; outline: as §3
[30] = test system: Escherichia coli; test: Antimicrobial activity against Escherichia coli after 24 hrs by microdilution technique; type: functional; outline: as §1
[31] = test system: Micrococcus flavus; test: Antimicrobial activity against Micrococcus flavus at 1 umol/disk after 24 hrs by disk diffusion assay; type: functional; outline: as §2
[32] = test system: Listeria monocytogenes; test: Antimicrobial activity against Listeria monocytogenes at 10 ug/disk after 24 hrs by disk diffusion assay; type: functional; outline: as §2

| SMILES | MBC [1] | MIC [1] | inhibition zone (IZ) [2] | inhibition zone (IZ) [3] | inhibition zone (IZ) [5] | inhibition zone (IZ) [6] | inhibition zone (IZ) [7] | MBC [8] | MIC [8] | inhibition zone (IZ) [9] | inhibition zone (IZ) [10] | inhibition zone (IZ) [11] | MBC [12] | MIC [12] | inhibition zone (IZ) [13] | MBC [14] | MIC [14] | inhibition zone (IZ) [15] | inhibition zone (IZ) [16] | MBC [17] | other results |
| --- | --- | --- | --- | --- | --- | --- | --- | --- | --- | --- | --- | --- | --- | --- | --- | --- | --- | --- | --- | --- | --- |
| N#Cc1c(-c2ccc([N+](=O)[O-])cc2)cc(-c2ccc(Nc3nc(Nc4ccccc4)nc(Nc4ccccc4)n3)cc2)nc1N | 676 µM (≈ 401 µg/mL) | 676 µM (≈ 401 µg/mL) | inactive | inactive | 0.07 millimeter | inactive | inactive | 338 µM (≈ 200 µg/mL) | 169 µM (≈ 100 µg/mL) | inactive | inactive | inactive | 676 µM (≈ 401 µg/mL) | 676 µM (≈ 401 µg/mL) | inactive | 676 µM (≈ 401 µg/mL) | 338 µM (≈ 200 µg/mL) | inactive | inactive | 338 µM (≈ 200 µg/mL) | inhibition zone (IZ) ([4]; Salmonella enterica subsp. enterica serovar Typhimurium): inactive; MIC [17]: 169 µM (≈ 100 µg/mL); MBC [18]: 676 µM (≈ 401 µg/mL); MIC [18]: 676 µM (≈ 401 µg/mL); zone of inhibition at 10 µg/disc ([19]; read-out: IZ): 6 mm; inhibition zone (IZ) [20]: 0.09 millimeter; inhibition zone (IZ) [21]: inactive; inhibition zone (IZ) [22]: inactive; inhibition zone (IZ) [23]: inactive; inhibition zone (IZ) [24]: 0.1 millimeter; MBC [25]: 676 µM (≈ 401 µg/mL); MIC [25]: 338 µM (≈ 200 µg/mL); inhibition zone (IZ) [26]: inactive; inhibition zone (IZ) [27]: inactive; inhibition zone (IZ) [28]: inactive; inhibition zone (IZ) [29]: 0.09 millimeter; MBC [30]: 676 µM (≈ 401 µg/mL); MIC [30]: 338 µM (≈ 200 µg/mL); inhibition zone (IZ) [31]: 0.04 millimeter; inhibition zone (IZ) [32]: inactive |
| O=C(/C=C/c1ccc([N+](=O)[O-])cc1)c1ccc(Nc2nc(Nc3ccccc3)nc(Nc3ccccc3)n2)cc1 | 756 µM (≈ 400 µg/mL) | 378 µM (≈ 200 µg/mL) | 0.03 millimeter | inactive | 0.05 millimeter | inactive | inactive | 378 µM (≈ 200 µg/mL) | 189 µM (≈ 100 µg/mL) | inactive | inactive | inactive | 756 µM (≈ 400 µg/mL) | 378 µM (≈ 200 µg/mL) | inactive | 378 µM (≈ 200 µg/mL) | 189 µM (≈ 100 µg/mL) | inactive | inactive | 378 µM (≈ 200 µg/mL) | inhibition zone (IZ) [4]: 0.08 millimeter; MIC [17]: 189 µM (≈ 100 µg/mL); MBC [18]: 756 µM (≈ 400 µg/mL); MIC [18]: 378 µM (≈ 200 µg/mL); inhibition zone (IZ) [19]: inactive; inhibition zone (IZ) [20]: 0.09 millimeter; inhibition zone (IZ) [21]: inactive; inhibition zone (IZ) [22]: inactive; inhibition zone (IZ) [23]: inactive; inhibition zone (IZ) [24]: 0.07 millimeter; MBC [25]: 756 µM (≈ 400 µg/mL); MIC [25]: 378 µM (≈ 200 µg/mL); inhibition zone (IZ) [26]: inactive; inhibition zone (IZ) [27]: inactive; zone of inhibition at 10 µg/disc ([28]; read-out: IZ): 6 mm; inhibition zone (IZ) [29]: inactive; MBC [30]: 378 µM (≈ 200 µg/mL); MIC [30]: 189 µM (≈ 100 µg/mL); inhibition zone (IZ) [31]: inactive; inhibition zone (IZ) [32]: inactive |
